Test results published in ChEMBL document CHEMBL4152268, “Synthesis of proline derived benzenesulfonamides: A potent anti-Trypanosoma brucei gambiense agent” (Eur J Med Chem, 2018).

Tests used:
[1] = tested on: Rattus norvegicus; assay: Antiinflammatory activity in rat assessed as inhibition of carrageenan-induced paw edema at 100 mg/kg, po administered 1 hr followed by carrageenan challenge measured at 0.5 hrs by plethysmometer relative to control; type: functional
In short: (§1)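 Rats dosed orally (test compounds 100 mg/kg; indomethacin reference 25 mg/kg). One hour later, 1% carrageenan suspension (0.05 mL/animal) was injected sub-plantar into the right hind paw. Paw size was measured by mercury-displacement plethysmometer, calibrated beforehand, at intervals after injection. Activity was calculated as percentage decrease in carrageenan-induced edema relative to control.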

[2] = tested on: Rattus norvegicus; assay: Antiinflammatory activity in rat assessed as inhibition of carrageenan-induced paw edema at 100 mg/kg, po administered 1 hr followed by carrageenan challenge measured at 3 hrs by plethysmometer relative to control; type: functional; in short: as §1
[3] = tested on: Rattus norvegicus; assay: Antiinflammatory activity in rat assessed as inhibition of carrageenan-induced paw edema at 100 mg/kg, po administered 1 hr followed by carrageenan challenge measured at 1 hr by plethysmometer relative to control; type: functional; in short: as §1
[4] = tested on: Trypanosoma brucei gambiense; assay: Antitrypanosomal activity against Trypanosoma brucei gambiense GUTat 3.1 after 72 hrs by Alamar Blue assay; type: functional, organism-based; settings: GUTat 3.1, 72 h
In short: (§2)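 T. b. gambiense GUTat 3.1 was cultured in supplemented IMDM with 10% heat-inactivated FBS at 37 °C under 5.0% CO2/95% air. Parasites were seeded in 96-well plates, and compound in 5.0% DMSO was added for 72 h. Alamar Blue was then added for 3-6 h and fluorescence read (ex 528/20, em 590/35 nm). IC50 was obtained from the plate-reader software.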

[5] = tested on: Rattus norvegicus; assay: Antiinflammatory activity in rat assessed as inhibition of carrageenan-induced paw edema at 100 mg/kg, po administered 1 hr followed by carrageenan challenge measured at 2 hrs by plethysmometer relative to control; type: functional; in short: as §1
[6] = tested on: Mus musculus; assay: Toxicity in ip dosed mouse measured over 72 hrs; type: organism-based; settings: in vivo
In short: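 Male mice, grouped, given graded intraperitoneal doses; watched continuously 6 h, then kept under observation to 72 h, monitored 4 times daily, with behavioural changes and deaths recorded. Humane endpoints applied, with CO2 euthanasia. Percentage death per dose converted to probits to derive LD50 (μM/kg); mortality rate = dead/group size ×100.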

[7] = tested on: Trypanosoma brucei gambiense; assay: Antitrypanosomal activity against Trypanosoma brucei gambiense; type: functional, organism-based; in short: as §2
[8] = tested on: Trypanosoma brucei brucei; assay: Antitrypanosomal activity against Trypanosoma brucei brucei after 48 hrs by Alamar blue assay; type: functional, organism-based
[9] = tested on: Rattus norvegicus; assay: Antiinflammatory activity in rat assessed as inhibition of carrageenan-induced paw edema at 25 mg/kg, po administered 1 hr followed by carrageenan challenge measured at 0.5 hrs by plethysmometer relative to control; type: functional; in short: as §1
[10] = tested on: Rattus norvegicus; assay: Antiinflammatory activity in rat assessed as inhibition of carrageenan-induced paw edema at 25 mg/kg, po administered 1 hr followed by carrageenan challenge measured at 3 hrs by plethysmometer relative to control; type: functional; in short: as §1
[11] = tested on: Rattus norvegicus; assay: Antiinflammatory activity in rat assessed as inhibition of carrageenan-induced paw edema at 25 mg/kg, po administered 1 hr followed by carrageenan challenge measured at 1 hr by plethysmometer relative to control; type: functional; in short: as §1
[12] = tested on: Rattus norvegicus; assay: Antiinflammatory activity in rat assessed as inhibition of carrageenan-induced paw edema at 25 mg/kg, po administered 1 hr followed by carrageenan challenge measured at 2 hrs by plethysmometer relative to control; type: functional; in short: as §1

Row | IC50 [7] [nM] | IC50 [8] [nM] | SMILES | inhibition in vivo at 100 mg/kg [1] [%] | inhibition in vivo at 100 mg/kg [2] [%] | inhibition in vivo at 100 mg/kg [3] [%] | IC50 [4] [nM] | inhibition in vivo at 100 mg/kg [5] [%] | LD50 [6] [µM/g] | inhibition in vivo at 25 mg/kg [9] [%] | inhibition in vivo at 25 mg/kg [10] [%] | inhibition in vivo at 25 mg/kg [11] [%] | inhibition in vivo at 25 mg/kg [12] [%]
1 | – | – | Cc1ccccc1S(=O)(=O)N1CC(O)C[C@H]1C(=O)Nc1ccc(C(=O)O)cc1 (stereo partly specified) | 38.6 | 25.3 | 21.2 | 157 | 23.4 | 9.98 | – | – | – | –
2 | – | – | O=C(O)c1ccc(NC(=O)[C@@H]2CCCN2S(=O)(=O)c2ccccc2)cc1 | 23.6 | 31.1 | 26.3 | 159 | 29.4 | 10.06 | – | – | – | –
3 | – | – | Cc1ccc(S(=O)(=O)N2CC(O)C[C@H]2C(=O)Nc2ccc(C(=O)O)cc2)cc1 (stereo partly specified) | 58 | 84 | 60 | 155 | 67.2 | 12.01 | – | – | – | –
4 | – | – | Cc1ccc(S(=O)(=O)N2CCC[C@H]2C(=O)Nc2ccc(C(=O)O)cc2)cc1 | 28.8 | 35.3 | 31.5 | 101 | 36.3 | 11.92 | – | – | – | –
5 | – | – | O=C(O)c1ccc(NC(=O)[C@@H]2CC(O)CN2S(=O)(=O)c2ccccc2)cc1 (stereo partly specified) | 33.9 | 1.85 | 24.7 | 160 | 27.3 | 12.07 | – | – | – | –
6 | 1300 | – | CCS(=O)(=O)N1CCCc2cc(NS(=O)(=O)c3ccccc3F)ccc21 | – | – | – | – | – | – | – | – | – | –
7 | – | – | Cc1ccccc1S(=O)(=O)N1CCC[C@H]1C(=O)Nc1ccc(C(=O)O)cc1 | 35.8 | 40 | 39.4 | 134 | 36.3 | 13.09 | – | – | – | –
8 | – | – | O=C(O)c1ccc(NC(=O)[C@@H]2CCCN2S(=O)(=O)c2ccc([N+](=O)[O-])cc2)cc1 | 42.1 | 52.3 | 45.9 | 2 | 50.1 | 8.65 | – | – | – | –
9 | – | – | O=C(O)c1ccc(NC(=O)[C@@H]2CC(O)CN2S(=O)(=O)c2ccc([N+](=O)[O-])cc2)cc1 (stereo partly specified) | 44.1 | 62.8 | 48.5 | 144 | 52.2 | 10.28 | – | – | – | –
10 | – | 120 | CCCCN(CCCC)c1c([N+](=O)[O-])cc(S(=O)(=O)Nc2ccccc2)cc1[N+](=O)[O-] | – | – | – | – | – | – | – | – | – | –
11 | – | – | COc1ccc2c(c1)c(CC(=O)O)c(C)n2C(=O)c1ccc(Cl)cc1 [INDOMETHACIN] | – | – | – | – | – | – | 56.9 | 63.6 | 63.5 | 64.8
12 | – | – | Nc1nc(N)nc(Nc2ccc([As]3SCC(CO)S3)cc2)n1 (stereo unspecified) [MELARSOPROL] | – | – | – | 5 | – | 8.75 | – | – | – | –
